Columns and labels:
[1] = target: Vascular endothelial growth factor receptor 2 (Homo sapiens, UniProt P35968); assay: Inhibition of VEGFR2 (unknown origin) incubated for 10 mins followed by kinase substrate addition and measured after 30 mins by caliper mobility shift assay
HepG2 = assay: Antiproliferative activity against human HepG2 cells assessed as cell growth inhibition after 72 hrs by MTT assay; assay type: functional, cell-based; details: HepG2, 72 h
Method in brief: (§1)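 Log-phase cells were seeded at 5 × 10³ per well and attached 24 h. HT-29 and GES-1 were grown in DMEM-based medium, A549/HepG2/HGC-27 in RPMI-1640, HUVEC in ECM with ECGS; all media had 10% FBS. Cells were exposed to graded compound concentrations for 72 h at 37 °C. MTT (5 mg/mL stock) was added for 4 h, formazan dissolved in DMSO, and A490 read. IC50 was obtained by nonlinear sigmoidal regression; mean ± S.E. of three experiments.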

HGC-27 [2] = assay: Antiproliferative activity against human HGC-27 cells assessed as cell growth inhibition after 72 hrs by MTT assay; assay type: functional, cell-based; details: HGC-27, 72 h; method in brief: as §1
HGC-27 [3] = assay: Inhibition of colony formation in human HGC-27 cells after 12 days by crystal violet staining based assay; assay type: functional, cell-based; details: dose 0.1-1 µM, time 12.0 day
Method in brief: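 HGC-27 cells (500/well, 6-well plates) attached 24 h at 37 °C, then kept 12 days in medium with compound (0.1, 0.5, 1 µM), 0.1% DMSO vehicle or 5 µM sorafenib. Washed with cold PBS, methanol-fixed, stained 0.1% crystal violet 30 min; colonies >50 cells photographed and counted.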

HGC-27 [4] = assay: Inhibition of cell migration at human HGC-27 cells measured up to 24 hrs by microscopic based wound healing assay; assay type: functional; details: dose 0.1-1 µM, time hrs <=24
Method in brief: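 HGC-27 grown to 80–90% confluence in 6-well plates, serum-starved 12 h, scratched with 200 µL tip (~1 mm lane). Washed, then given complete medium alone or with compound (0.1, 0.5, 1 µM) or sorafenib positive control. Imaged by inverted microscope at 0, 6 and 24 h; relative scratch closure quantified; mean ± SD, three independent experiments.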

HGC-27 [5] = assay: Antimigratory activity against human HGC-27 cells assessed as relative closure of scratches at 0.5 uM measured after 24 hrs by scratch wound healing assay relative to control; assay type: functional
Method in brief: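 HGC-27 monolayers at 80–90% confluence were serum-starved 12 h, then scratched to give 1 mm lanes. After a PBS wash, cells received complete medium with or without compound (0.1, 0.5, 1 μM). Wounds were imaged at 0, 6 and 24 h. Relative scratch closure was quantified against untreated control; mean ± SD of three experiments.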

HGC-27 [6] = assay: Antimigratory activity against human HGC-27 cells assessed as reduction in cell migration measured after 24 hrs by crystal violet staining microscopy based transwell migration assay; assay type: functional; details: dose 0.1-1 µM
HGC-27 [7] = assay: Up regulation of E-cadherin expression in human HGC-27 cells at 1 uM measured after 24 hrs by immunoblot analysis; assay type: functional, cell-based
Method in brief: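 HGC-27 seeded 1.0×10^6 cells/dish in RPMI-1640/10% FBS; 24 h with compound (0.1, 0.5, 1 µM), 0.1% DMSO vehicle or sorafenib. RIPA lysates with PMSF/phosphatase inhibitor, BCA-normalized, 8–12% SDS-PAGE, nitrocellulose, milk block, primary antibodies overnight 4 °C, HRP secondaries, ECL; E-cadherin band densitometry; mean ± SD, three independent experiments.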

HGC-27 [8] = assay: Induction of apoptosis in human HGC-27 cells assessed as total apoptotic cells level at 0.5 uM incubated for 24 hrs by propidium iode and annexin V-FITC staining based flow cytometry; assay type: functional
Method in brief: (§2)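 HGC-27 cells (1.0 × 10⁶ per 60 mm dish) were treated 24 h with 0.1% DMSO or compound (0.1, 0.5, 1 μM). Cells were stained with Annexin V-FITC in HEPES/NaCl/CaCl₂ binding buffer (pH 7.4) for 15 min at room temperature, then with PI for 10 min. About 10 000 events were acquired by flow cytometry to give viable, early apoptotic, late apoptotic and necrotic fractions.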

HGC-27 [9] = assay: Induction of apoptosis in human HGC-27 cells assessed as early apoptotic cells level at 0.1 uM incubated for 24 hrs by propidium iode and annexin V-FITC staining based flow cytometry (reference value: 1.48%); assay type: functional; method in brief: as §2
HGC-27 [10] = assay: Induction of apoptosis in human HGC-27 cells assessed as early apoptotic cells level incubated for 24 hrs by propidium iode and annexin V-FITC staining based flow cytometry; assay type: functional, cell-based; details: dose 0.1-1 µM; method in brief: as §2
HGC-27 [11] = assay: Induction of apoptosis in human HGC-27 cells assessed as up regulation of Bax protein expression at measured after 24 hrs by Western blot analysis; assay type: functional, cell-based; details: dose 0.1-1 µM
Method in brief: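 HGC-27 cells (1.0 × 10⁶ per 60 mm dish) were treated 24 h with 0.1% DMSO or compound (0.1, 0.5, 1 μM). Cells were lysed in RIPA with PMSF and phosphatase inhibitor, and protein measured by BCA. Lysates were run on 8–12% SDS-PAGE, transferred to nitrocellulose and probed with primary antibodies overnight at 4 °C, then HRP secondary. Bands were detected by ECL and densitometry; at least triplicate.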

Vascular endothelial growth factor receptor 2, sequence (P35968 whole entry): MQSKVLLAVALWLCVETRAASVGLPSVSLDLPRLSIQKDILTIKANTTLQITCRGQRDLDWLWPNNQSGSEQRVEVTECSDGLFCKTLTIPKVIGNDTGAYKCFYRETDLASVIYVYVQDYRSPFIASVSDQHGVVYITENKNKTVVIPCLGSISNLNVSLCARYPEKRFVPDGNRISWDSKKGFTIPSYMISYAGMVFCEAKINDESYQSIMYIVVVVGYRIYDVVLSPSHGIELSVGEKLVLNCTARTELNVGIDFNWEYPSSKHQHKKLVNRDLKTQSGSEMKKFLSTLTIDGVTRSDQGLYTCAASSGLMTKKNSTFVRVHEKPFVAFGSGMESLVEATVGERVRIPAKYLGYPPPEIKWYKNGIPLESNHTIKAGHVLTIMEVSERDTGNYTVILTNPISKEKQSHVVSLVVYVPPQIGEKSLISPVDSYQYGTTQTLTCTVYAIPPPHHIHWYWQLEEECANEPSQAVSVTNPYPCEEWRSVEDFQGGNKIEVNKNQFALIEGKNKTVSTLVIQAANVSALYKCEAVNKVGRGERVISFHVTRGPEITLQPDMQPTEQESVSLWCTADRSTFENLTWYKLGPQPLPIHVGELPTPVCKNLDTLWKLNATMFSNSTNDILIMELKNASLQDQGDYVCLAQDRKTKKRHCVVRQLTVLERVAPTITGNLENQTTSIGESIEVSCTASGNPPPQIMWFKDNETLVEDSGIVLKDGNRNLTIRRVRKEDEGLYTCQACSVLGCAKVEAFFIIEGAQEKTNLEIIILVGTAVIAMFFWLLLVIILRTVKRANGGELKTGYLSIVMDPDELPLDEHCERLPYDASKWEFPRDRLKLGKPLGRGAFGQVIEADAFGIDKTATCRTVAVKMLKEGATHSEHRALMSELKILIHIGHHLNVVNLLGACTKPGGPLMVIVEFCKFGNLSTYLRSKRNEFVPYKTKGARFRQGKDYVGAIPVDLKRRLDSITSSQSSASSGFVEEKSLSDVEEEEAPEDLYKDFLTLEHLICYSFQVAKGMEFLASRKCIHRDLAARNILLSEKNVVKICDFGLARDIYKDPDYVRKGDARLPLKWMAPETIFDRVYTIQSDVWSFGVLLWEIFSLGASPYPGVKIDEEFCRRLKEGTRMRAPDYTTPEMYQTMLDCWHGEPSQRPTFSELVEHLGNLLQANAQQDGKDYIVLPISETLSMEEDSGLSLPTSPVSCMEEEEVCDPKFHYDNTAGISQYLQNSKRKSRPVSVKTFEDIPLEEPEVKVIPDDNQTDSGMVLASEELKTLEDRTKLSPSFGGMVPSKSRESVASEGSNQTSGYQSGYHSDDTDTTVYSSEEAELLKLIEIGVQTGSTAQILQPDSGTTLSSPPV

## CC(=O)Nc1n[nH]c2cc(-c3cnn(CC(=O)Nc4ccc(C)c(C(F)(F)F)c4)c3)ccc12
[1]
  IC50: 1.6 nM
HepG2
  IC50: 15000 nM
HGC-27 [2]
  IC50: 360 nM
HGC-27 [3]
  inhibition: Dose-Dependent Effect
HGC-27 [4]
  inhibition: Dose-Dependent Effect
HGC-27 [5]
  inhibition at 0.5 µM: 28%
HGC-27 [6]
  inhibition: Dose-Dependent Effect
HGC-27 [7]
  Activity: Dose-Dependent Effect
HGC-27 [8]
  Activity: 19.55%
HGC-27 [9]
  Activity: 4.75%
HGC-27 [10]
  Activity: Dose-Dependent Effect
HGC-27 [11]
  Activity: Dose-Dependent Effect
